Screening data from PubChem.
PKA-R2B act – activators of PKA-R2B holoenzyme, primary screen, biochemical, fluorescence polarization, Cy5-IP20, human; cAMP-dependent protein kinase catalytic subunit beta (Homo sapiens) + cAMP-dependent …; PKA-R2B holoenzyme dissociation; R2B truncated from residue 108, S112A mutant; 0% DMSO only, 100% 113 µM cGMP; activation, % at 11.4 µM; 340,000 tested, 0.079% active; AID 504700, 2011;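 active = activation above a cutoff set at the mean over all compounds plus 3 SD, cut at about 18% in these data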;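 note: higher means more holoenzyme dissociation and a rise in polarization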
Target sequence (P31323 whole entry, looked up, other chains not shown, the tested form may be a part): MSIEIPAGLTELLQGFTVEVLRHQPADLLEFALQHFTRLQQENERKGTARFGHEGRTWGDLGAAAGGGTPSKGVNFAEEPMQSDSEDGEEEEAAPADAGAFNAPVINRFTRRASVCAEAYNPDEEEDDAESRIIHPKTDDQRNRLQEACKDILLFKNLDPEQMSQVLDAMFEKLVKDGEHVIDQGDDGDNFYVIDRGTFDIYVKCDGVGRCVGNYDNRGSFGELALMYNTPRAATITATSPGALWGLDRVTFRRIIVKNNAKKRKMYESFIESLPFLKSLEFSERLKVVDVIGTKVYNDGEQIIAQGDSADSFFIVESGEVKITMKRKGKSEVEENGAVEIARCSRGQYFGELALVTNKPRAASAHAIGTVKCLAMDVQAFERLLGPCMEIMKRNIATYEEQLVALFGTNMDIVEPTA
Rin1-Abl PPI inh – inhibitors of Rin1-Abl protein binding, primary screen, biochemical, TR-FRET | Tyrosine-protein kinase ABL1 (Homo sapiens) + Ras and Rab interactor 1 (Homo sapiens), … | inhibition, % at 7.35 µM | 360,000 tested, 0.4% active; in the data active = inhibition above about 5%, passing the limit was not always enough
Cardio protect – cardioprotection against H2O2-induced cell death, primary screen, uHTS, H9c2 cells, ATPLite luminescence | 360,000 tested, 0.63% active | H9c2 cardiomyocytes, H2O2 injury protection, 2 h | protection from H2O2 cell death, % at 20 µM;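 active = compounds giving at least 50% protection of heart cells from peroxide-induced death in the single-dose screen, raw or plate-pattern-corrected value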
Tb MetRS inh – T. brucei MetRS inhibitors, primary screen, biochemical, luminescence; purified T. brucei MetRS, ATP depletion, Kinase-Glo luminescence; AID 624268, 2012; 360,000 tested, 0.4% active; methionyl-tRNA synthetase (Trypanosoma brucei brucei); inhibition, % at 11.9 µM;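 active = inhibition above a per-plate cutoff of the control wells' mean inhibition plus 3 SD, cut at about 5.5% in these data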
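Dosing: 11.9 µM compound single dose, 0.9% DMSO; Assay system: purified T. brucei MetRS enzyme; Measured by: Kinase-Glo luciferase luminescence reporting remaining unconsumed ATP; Schedule: 15 min plus 2 h at 25 °C.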
PKA-R1A act – activators of PKA-R1A holoenzyme, primary screen, biochemical, fluorescence polarization, Cy5-IP20, bovine R1A, mouse PKAc; 340,000 tested, 0.083% active; PKA-R1A dissociation; scaled: DMSO 0%, 113 µM cGMP 100%; cAMP-dependent protein kinase type I-alpha regulatory subunit (Bos taurus) + …; activation, % at 11.4 µM; AID 504707, 2011;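 active = percent activation above the mean of all tested compounds plus 3 SD, cut at about 19% in these data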;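 note: higher means more PKAc released from R1A so a rise in polarization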
Rin1-Abl confirm – Rin1-Abl binding inhibitor retest, confirmation, biochemical, TR-FRET; shares compounds with Rin1-Abl PPI inh; purified proteins; inhibition, % at 7.35 µM; 1,300 tested, 49% active
GFP quench-1 – GFP fluorescence inhibitors and quenchers, artefact control for Rin1-Abl interaction inhibitor project, biochemical. shares compounds with Rin1-Abl PPI inh. inhibitors/quenchers counterscreen. inhibition, % at 6.75 µM. 1,300 tested, 8.5% active;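 note: ABL1-eGFP fusion protein alone without its partner RIN1-SBP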
GFP quench dose – GFP fluorescence inhibitors and quenchers, dose response, artefact control for Rin1-Abl interaction inhibitor project, biochemical; shares compounds with Rin1-Abl PPI inh; GFP fluorescence interference/quenching counterscreen; IC50, µM; 230 tested, under 10 active; AID 602182, 2012; call rule not given here;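 note: ABL1-eGFP fusion protein alone without its RIN1 binding partner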
GFP quench-2 – GFP fluorescence inhibitors and quenchers, late-stage follow-up, artefact control for Rin1-Abl interaction inhibitor project, biochemical, dose response | shares compounds with Rin1-Abl PPI inh | GFP fluorescence quenching counterscreen | IC50, µM | 25 tested, under 10 active | AID 602397, 2012; call rule not given here
Hits are given with their value; – = inactive; · = no result given. In the library only some 1.5% were active in any assay of this set; here they are far more common. Cut-off read from the data, not from the text of the source, unless noted: active = inhibition above about 6.5%; inactive = the rest.

SMILES	PKA-R2B act	Rin1-Abl PPI inh	Cardio protect	Tb MetRS inh	PKA-R1A act	Rin1-Abl confirm	GFP quench-1	others
Cc1c(C(=O)NCC(c2ccco2)N(C)C)oc2c(Cl)cccc12 (stereo unspecified)	–	38.9	–	–	–	46.8	–	GFP quench dose=–;GFP quench-2=–
CCOC(=O)c1sc2nc(C)nc(SC(C)C(=O)NC3CC3)c2c1C (stereo unspecified)	–	–	–	–	–	·	·
Cc1cccc(-c2cc(N3CCCN(C)CC3)n3nccc3n2)c1	·	–	–	–	·	·	·
COc1ccc(CNC(=O)C2(C)Cc3c(-c4cccc(C(N)=O)c4)ccnc3O2)cc1OC (stereo unspecified)	·	11.1	–	–	·	7.2	–
O=C(c1ccccc1)c1ccc(OCC(O)CN2CCN(S(=O)(=O)N3CCCCC3)CC2)cc1 (stereo unspecified)	–	6.7	–	–	–	–	–
CCCc1c(O)nc(SCCN(CC)CC)[nH]c1=O	–	7.6	–	–	–	–	–
O=C(COC(=O)Cn1cc(C(F)(F)F)ccc1=O)NCc1ccccc1	–	–	–	–	–	·	·
Cc1ccc(C(=O)Nc2cccc(NC(=O)CN3CCCCC3)c2)cc1	–	–	–	–	–	·	·
COc1ccc(NS(=O)(=O)c2cccs2)cc1S(=O)(=O)N1CCOCC1	–	–	–	–	–	·	·
CC(C)(C)C(=O)Nc1cc(S(=O)(=O)N2CCCCC2)ccc1N1CCCCC1	–	–	–	–	–	·	·
CC(=O)Nc1ccc(Nc2ncnc3c2cnn3-c2ccccc2)cc1	–	–	–	–	–	·	·
COc1ccc(CN=CC2=C(O)CNC2=O)cc1	–	34	–	–	–	43	–
COc1ccc(CCNc2cc(=O)[nH]c(N)n2)cc1	–	23.9	–	–	–	52.2	–	GFP quench dose=–;GFP quench-2=–
N#CC(=Cc1ccc(O)cc1)C(N)=C(C#N)C#N	–	–	–	–	–	·	·
Cc1ccc(C(C)NC(=O)C23CC4CC(CC(C4)C2)C3)cc1 (stereo unspecified)	–	6.0	–	–	–	–	–
COc1ccc(CC(=O)NCC2CCCN(Cc3cccc(SC)c3)C2)cc1 (stereo unspecified)	–	–	–	–	–	·	·
Cc1occc1C(=O)N1CCCC(N2CCN(c3ccccc3F)CC2)C1 (stereo unspecified)	–	11	–	–	–	–	–
CCOC(=O)c1cc2c(=O)n3cccc(C)c3nc2n(Cc2ccco2)c1=NC(=O)c1cccnc1	–	–	–	–	–	·	·
CC(C)NC(=O)C1(C)CCCN1C(=O)c1ccc2c(c1)C(C)(C)CCC2(C)C (stereo unspecified)	·	–	–	–	·	·	·
O=S(=O)(Nc1ccc(O)c2ncccc12)c1ccccc1F	·	13	60	–	·	–	–
C[C@]12CC[C@@H]3c4ccc(O)cc4CC[C@H]3[C@@H]1CC[C@@H]2O	–	–	–	–	–	·	·
O=C(Nc1nc2c(Cl)cccc2s1)c1ccc([N+](=O)[O-])o1	–	–	–	–	–	·	·
CCC(=O)NC(=S)Nc1ccccc1F	–	–	–	–	–	·	·
CCOC(=O)c1c(NC(=O)CN(C)C2CCN(C)CC2)sc(C(=O)Nc2ccccc2)c1C	–	7.6	–	–	–	–	–
Cc1ccccc1C1NC(=S)NC2=C1C(=O)CCC2 (stereo unspecified)	–	–	–	–	–	·	·
